# Source: ChEMBL document CHEMBL1130826, “Novel constrained CCK-B dipeptoid antagonists derived from pipecolic acid” (Bioorg Med Chem Lett, 1998)
# Legend:
# [1] = target: T1, Cholecystokinin receptor type A (Cavia porcellus, UniProt Q63931); experiment: Binding affinity against CCK-A receptor in guinea pig pancreatic membranes; format: cell membranes
# T1 sequence (Q63931 whole entry): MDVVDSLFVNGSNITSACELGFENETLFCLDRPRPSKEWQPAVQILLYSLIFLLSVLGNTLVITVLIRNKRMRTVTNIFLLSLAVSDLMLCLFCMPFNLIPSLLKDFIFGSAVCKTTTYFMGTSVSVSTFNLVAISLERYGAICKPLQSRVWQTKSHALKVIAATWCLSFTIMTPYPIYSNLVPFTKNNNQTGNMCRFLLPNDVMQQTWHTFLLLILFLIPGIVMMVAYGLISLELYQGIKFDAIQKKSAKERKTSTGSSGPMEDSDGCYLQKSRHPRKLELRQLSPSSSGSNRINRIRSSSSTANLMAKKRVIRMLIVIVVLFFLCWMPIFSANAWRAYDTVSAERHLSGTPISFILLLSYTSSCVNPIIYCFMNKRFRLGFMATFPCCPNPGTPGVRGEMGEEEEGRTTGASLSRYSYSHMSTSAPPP
# Outline: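 Ki from displacement of [3H]pCCK8 bound to guinea-pig pancreatic membranes (CCK-A receptor).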
# [2] = target: T2, Gastrin/cholecystokinin type B receptor (Rattus norvegicus, UniProt P30553); experiment: Capacity to inhibit [3H]-p CCK 8 binding to membrane preparations of CHO cells transfected with the rat CCK-B receptor; format: cell membranes
# T2 sequence (P30553 whole entry): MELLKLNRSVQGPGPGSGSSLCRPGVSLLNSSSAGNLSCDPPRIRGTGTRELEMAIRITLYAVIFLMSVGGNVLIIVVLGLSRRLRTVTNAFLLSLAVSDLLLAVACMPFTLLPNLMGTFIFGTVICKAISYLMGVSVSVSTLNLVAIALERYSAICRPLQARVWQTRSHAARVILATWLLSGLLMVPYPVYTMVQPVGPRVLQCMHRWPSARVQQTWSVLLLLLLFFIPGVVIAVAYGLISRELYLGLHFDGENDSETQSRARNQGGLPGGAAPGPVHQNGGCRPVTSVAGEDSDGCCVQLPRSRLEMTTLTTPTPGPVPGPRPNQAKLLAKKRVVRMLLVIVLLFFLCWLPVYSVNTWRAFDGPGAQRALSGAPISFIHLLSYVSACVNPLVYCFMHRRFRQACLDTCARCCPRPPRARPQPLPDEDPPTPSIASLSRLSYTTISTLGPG
# Outline: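 Ki from displacement of [3H]pCCK8 bound to membranes of CHO cells stably transfected with the rat CCK-B receptor.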
# [3] = target: T2, Gastrin/cholecystokinin type B receptor; experiment: Inhibitory activity against CCK-B receptor
compound,measurement,setting,value
CC(Cc1c[nH]c2ccccc12)(NC(=O)OC1[C@H]2C[C@@H]3C[C@@H](C[C@H]1C3)C2)C(=O)N1CCC(C(=O)c2ccccc2)CC1 (stereo partly drawn),Ki,[1],1700 nM
same,Ki,[2],3400 nM
C[C@](Cc1c[nH]c2ccccc12)(NC(=O)OC1C2CC3CC(C2)CC1C3)C(=O)N1CC[C@H](Oc2ccc(Cl)cc2Cl)C[C@H]1C(=O)O (stereo partly drawn),Ki,[2],791 nM
C[C@](Cc1c[nH]c2ccccc12)(NC(=O)OC1C2CC3CC(C2)CC1C3)C(=O)N1CC[C@H](Oc2ccc(Cl)cc2Cl)C[C@@H]1C(=O)O (stereo partly drawn),Ki,[1],3720 nM
same,Ki,[2],175 nM
COC(=O)[C@H]1C[C@@H](Oc2ccc(Cl)cc2Cl)CCN1C(=O)[C@@](C)(Cc1c[nH]c2ccccc12)NC(=O)OC1C2CC3CC(C2)CC1C3 (stereo partly drawn),Ki,[2],1540 nM
C[C@](Cc1c[nH]c2ccccc12)(NC(=O)OC1C2CC3CC(C2)CC1C3)C(=O)N1C[C@H](OCc2ccccc2)C[C@@H]1C(=O)O (stereo partly drawn),Ki,[2],24 nM
C[C@](Cc1c[nH]c2ccccc12)(NC(=O)OC1C2CC3CC(C2)CC1C3)C(=O)N(CCc1ccc(Cl)cc1)CC(=O)O (stereo partly drawn),Ki,[1],1060 nM
C[C@](Cc1c[nH]c2ccccc12)(NC(=O)OC1C2CC3CC(C2)CC1C3)C(=O)N1C[C@H](Oc2ccc(Cl)cc2Cl)C[C@@H]1C(=O)O (stereo partly drawn),IC50,[3],37.4 nM
same,Ki,[1],751 nM
same,Ki,[2],15.3 nM
C[C@](Cc1c[nH]c2ccccc12)(NC(=O)OC1C2CC3CC(C2)CC1C3)C(=O)N1C[C@H](Oc2ccc(F)cc2F)C[C@@H]1C(=O)O (stereo partly drawn),IC50,[3],389 nM
same,Ki,[2],18.6 nM
C[C@](Cc1c[nH]c2ccccc12)(NC(=O)OC1C2CC3CC(C2)CC1C3)C(=O)N1CC[C@@H](Oc2ccc(Cl)cc2Cl)C[C@@H]1C(=O)O (stereo partly drawn),Ki,[2],789 nM
C[C@@](Cc1c[nH]c2ccccc12)(NC(=O)OC1C2CC3CC(C2)CC1C3)C(=O)N1CC[C@H](Oc2ccc(Cl)cc2Cl)C[C@@H]1C(=O)O (stereo partly drawn),Ki,[2],812 nM
C[C@@](Cc1c[nH]c2ccccc12)(NC(=O)OC1C2CC3CC(C2)CC1C3)C(=O)N1CC[C@H](Oc2ccc(Cl)cc2Cl)C[C@H]1C(=O)O (stereo partly drawn),IC50,[3],217 nM
same,Ki,[1],1060 nM
same,Ki,[2],1680 nM
C[C@](Cc1c[nH]c2ccccc12)(NC(=O)OC1C2CC3CC(C2)CC1C3)C(=O)N1CC[C@@H](Oc2ccc(Cl)cc2Cl)C[C@H]1C(=O)O (stereo partly drawn),Ki,[2],543 nM
C[C@](Cc1c[nH]c2ccccc12)(NC(=O)OC1C2CC3CC(C2)CC1C3)C(=O)N1C[C@H](Oc2ccc([N+](=O)[O-])cc2)C[C@@H]1C(=O)O (stereo partly drawn),IC50,[3],507 nM
same,Ki,[2],32.7 nM
C[C@@](Cc1c[nH]c2ccccc12)(NC(=O)OC1C2CC3CC(C2)CC1C3)C(=O)N1CC[C@@H](Oc2ccc(Cl)cc2Cl)C[C@H]1C(=O)O (stereo partly drawn),Ki,[2],896 nM
"CC(Cc1c[nH]c2ccccc12)(NC(=O)OC1C2CC3CC(C2)CC1C3)C(=O)N1CC[C@@H](Oc2ccc(Cl)cc2Cl)C[C@@H]1C(=O)O (single isomer, unassigned)",Ki,[2],1040 nM
